In ChEMBL document CHEMBL4007470, “Discovery of a 2'-fluoro-2'-C-methyl C-nucleotide HCV polymerase inhibitor and a phosphoramidate prodrug with favorable properties” (Bioorg Med Chem Lett, 2017):
≈ marks a conversion by molar mass, not a printed value. Each block holds one compound with its values, some of them ahead of it.

Columns and labels:
[1] = Inhibition of human DNA polymerase-alpha
Hepatitis C virus [2] = assay: Antiviral activity against HCV genotype 1b infected in human HuH7 cells by luciferase reporter gene assay; format: functional, cell-based, Hepacivirus hominis
Procedure, shortened: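 Luciferase-reporter genotype 1b subgenomic replicon in Huh-7 cells; EC50 is concentration giving 50% inhibition. Values are averages of at least three repeats.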

Huh-7 = assay: Cytotoxicity against human HuH7 cells; format: cell-based
[3] = Prodrug activation in human HuH7 cells infected with HCV genotype 1b assessed as ((2R,3R,4R,5R)-5-(4-aminoimidazo[1,2-f][1,2,4]triazin-7-yl)-5-cyano-4-fluoro-3-hydroxy-4-methyltetrahydrofuran-2-yl)methyl tetrahydrogen triphosphate level per million cells at 10 uM after 2 hrs by LC-MS/MS analysis; format: cell-based; conditions: huh-7, 2 h
Procedure, shortened: (§1)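 HCV genotype 1b replicon Huh-7 cells (DMEM with glutaMAX, 10% heat-inactivated FBS, penicillin-streptomycin, G418) grown to confluency (0.88×10^6 cells/well), exposed continuously to prodrug at 10 μM for up to 24 h; washed in ice-cold saline, extracted into 70% methanol overnight, dried, resuspended in 1 mM ammonium phosphate pH 8.5; triphosphate quantified by LC-MS/MS; LLOQ 0.137 pmol/million cells; duplicate wells, single experiment.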

[4] = Prodrug activation in human HuH7 cells infected with HCV genotype 1b assessed as ((2R,3R,4R,5R)-5-(4-aminoimidazo[1,2-f][1,2,4]triazin-7-yl)-5-cyano-4-fluoro-3-hydroxy-4-methyltetrahydrofuran-2-yl)methyl tetrahydrogen triphosphate level per million cells at 10 uM after 6 hrs by LC-MS/MS analysis; format: cell-based; conditions: huh-7, 6 h; procedure, shortened: as §1
[5] = Prodrug activation in human HuH7 cells infected with HCV genotype 1b assessed as ((2R,3R,4R,5R)-5-(4-aminoimidazo[1,2-f][1,2,4]triazin-7-yl)-5-cyano-4-fluoro-3-hydroxy-4-methyltetrahydrofuran-2-yl)methyl tetrahydrogen triphosphate level per million cells at 10 uM after 24 hrs by LC-MS/MS analysis; format: cell-based; conditions: huh-7, 24 h; procedure, shortened: as §1
[6] = Permeability of the compound from basolateral to apical side in human Caco2 cells at 10 uM; format: ADME, cell-based, Caco-2; conditions: for Papp B→A at 10 µM: Caco-2, read-out: permeability
Procedure, shortened: (§2)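 Caco-2 permeability at 10 μM compound, measured in apical-to-basolateral and basolateral-to-apical directions.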

Hepatitis C virus [7] = assay: Antiviral activity against HCV genotype 1a infected in human HuH7 cells by luciferase reporter gene assay; format: functional, cell-based, Hepacivirus hominis, subtype 1a
Hepatitis C virus [8] = assay: Antiviral activity against HCV genotype 4a infected in human HuH7 cells by luciferase reporter gene assay; format: functional, cell-based, Hepacivirus hominis
Plasma [9] = assay: (§3) Half life in human plasma at 2 uM by LC-MS/MS analysis; format: ADME, cell-free; conditions: 2 µM
Procedure, shortened: (§4)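 Compound at 2 μM incubated in plasma at 37 °C for up to 4 h. Aliquots quenched with 9 volumes of acetonitrile containing internal standard, then centrifuged. Supernatant analysed by LC-MS/MS.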

[10] = Half life in hamster plasma at 2 uM by LC-MS/MS analysis; format: ADME, cell-free; conditions: cricetinae; procedure, shortened: as §4
[11] = Half life in hamster intestinal S9 fractions at 2 uM by LC-MS/MS analysis; format: ADME, Intestine; conditions: cricetinae
Liver = assay: (§5) Hepatic extraction in human liver S9 fractions at 2 uM by LC-MS/MS analysis; format: ADME; conditions: s9, 2 µM, 2 µM
Procedure, shortened: (§6)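 Compound at 2 μM incubated with S9 fractions at 37 °C for 90 min with NADPH and UDPGA. Quenched with aqueous acetonitrile/methanol containing internal standard and analysed by LC-MS/MS. Half-life from an exponential fit assuming first-order kinetics. Hepatic extraction predicted from half-life using the well-stirred model.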

[12] = Hepatic extraction in hamster liver S9 fractions at 2 uM by LC-MS/MS analysis; format: ADME; conditions: cricetinae; procedure, shortened: as §6
[13] = Permeability of the compound from apical to basolateral side in human Caco2 cells at 10 uM; format: ADME, cell-based, Caco-2; conditions: for Papp A→B at 10 µM: Caco-2, read-out: permeability; procedure, shortened: as §2
[14] = Inhibition of human RNA polymerase-2
[15] = Prodrug activation in Syrian golden hamster liver assessed as triphosphate metabolite formation at 5 mg equivalents/kg, po after 1 hr by LC-MS/MS analysis; format: ADME, organism-based, Mesocricetus auratus; conditions: in vivo
Procedure, shortened: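 Golden Syrian hamsters (groups of 12) dosed orally at 5 mg-eq/kg in EtOH/PEG400/water buffered with 50 mM pH 4 citrate. Livers harvested under isoflurane at 1 h and extracted in cold KOH/EDTA/70% MeOH with Cl-ATP. Triphosphate measured by LC/MS/MS, with endogenous ATP checked for sample stability.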

[16] = Solubility of the compound in pH 7.4 solution; format: physicochemical
Procedure, shortened: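 Solubility measured at pH 7.4 using amorphous material.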

[17] = Fraction absorbed in Beagle dog at 5 mg/kg, po; format: ADME, organism-based, Canis lupus familiaris; conditions: in vivo, read-out: Fabs
Procedure, shortened: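 Male beagle dogs dosed orally at 5 mg/kg. Fraction absorbed determined by portal vein sampling.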

Plasma [18] = assay: Stability in rat plasma at 2 uM up to 4 hrs by LC-MS/MS analysis; format: ADME, cell-free; procedure, shortened: as §4
[19] = as §3; format: ADME, cell-free; procedure, shortened: as §4
[20] = Half life in human intestinal S9 fractions at 2 uM by LC-MS/MS analysis; format: ADME, Intestine; procedure, shortened: as §6
[21] = as §5; format: ADME; conditions: liver S9 fractions, read-out: ERH; procedure, shortened: as §6
[22] = Hepatitis C virus, genotype 1b, Huh-7

SMILES: C[C@@]1(CO)[C@H](O)CC[C@@]2(C)[C@H]1CC[C@H]1C[C@@H]3C[C@@]12CC[C@]3(O)CO [APHIDICOLIN]
IC50 [1]: 7.3 µM

SMILES: CCOC(=O)[C@H](C)NP(=O)(OC[C@H]1O[C@@](C#N)(c2ccc3c(N)ncnn23)[C@](C)(F)[C@@H]1O)Oc1ccccc1 (some centres not stated)
EC50 (Hepatitis C virus [2]; [22]): 3.24 µM
Activity (Huh-7): Non-Toxic
Drug metabolism [3]: 1.6 pmol
Drug metabolism [4]: 5.8 pmol
Drug metabolism [5]: 3.3 pmol

permeability ([6]; caco-2, 10 µM, 10 µM): 9.2 ×10⁻⁶ cm/s
EC50 (Hepatitis C virus [2]): 31.2 µM
EC50 (Hepatitis C virus [7]): 7.3 µM
EC50 (Hepatitis C virus [8]): 0.74 µM
t1/2 (Plasma [9]): > 13.2 h
t1/2 ([10]; 2 µM): 7.17 h
t1/2 ([11]; s9, 2 µM, 2 µM): 0.3 h
ERH (Liver): 78%
ERH ([12]; s9, 2 µM, 2 µM): 96%
permeability ([13]; caco-2, 10 µM, 10 µM): 1.3 ×10⁻⁶ cm/s
SMILES: CC(C)OC(=O)C1(NP(=O)(OC[C@H]2O[C@@H](c3cnc4c(N)ncnn34)[C@](C)(F)[C@@H]2O)Oc2ccccc2)CCC1 (stereo in doubt; 54)

SMILES: CC[C@H](C)[C@@H]1NC(=O)CNC(=O)[C@@H]2Cc3c([nH]c4cc(O)ccc34)[S+]([O-])C[C@@H](NC(=O)CNC1=O)C(=O)N[C@@H](CC(N)=O)C(=O)N1C[C@H](O)C[C@H]1C(=O)NC([C@@H](C)[C@@H](O)CO)C(=O)N2 (some centres not stated)
IC50 [14]: 0.0024 µM

Papp B→A at 10 µM [6]: 8.9 ×10⁻⁶ cm/s
liver triphosphate concentration [15]: 0.53 µM
solubility [16]: 306 µg/mL (≈ 614 µM)
Fa [17]: 10%
Papp A→B at 10 µM [13]: 0.2 ×10⁻⁶ cm/s
Stability (Plasma [18]): Unstable
SMILES: CC(C)OC(=O)[C@H](C)N[P@@](=O)(O)OC[C@H]1O[C@@](C#N)(c2ccc3c(N)ncnn23)[C@](C)(O)[C@@H]1O

Papp B→A at 10 µM [6]: 17.6 ×10⁻⁶ cm/s
EC50 (Hepatitis C virus [2]; [22]): 41.8 µM
EC50 (Hepatitis C virus [7]; Hepatitis C virus, subtype 1a, Huh-7): 5 µM
EC50 (Hepatitis C virus [8]; Hepatitis C virus, genotype 4a, Huh-7): 1.1 µM
half-life at 2 µM [19]: 2.58 h
half-life at 2 µM [10]: 2.07 h
half-life at 2 µM [20]: > 13.2 h
half-life at 2 µM ([11]; intestinal S9 fractions): 1.77 h
hepatic extraction ratio at 2 µM [21]: 0.65
hepatic extraction ratio at 2 µM ([12]; liver S9 fractions, read-out: ERH): 0.86
liver triphosphate concentration [15]: 1.29 µM
solubility [16]: 657 µg/mL (≈ 1160 µM)
Papp A→B at 10 µM [13]: 4.2 ×10⁻⁶ cm/s
Stability (Plasma [18]): Unstable
SMILES: CC(C)OC(=O)C(C)(C)NP(=O)(OC[C@H]1O[C@@H](c2ccc3c(N)ncnn23)[C@](C)(F)[C@@H]1O)Oc1ccccc1 (some centres not stated)
